Results as given in ChEMBL document CHEMBL4689842, “EUbOPEN Chemogenomics Library wave 1” (2021).

Test system: Fibroblast
Assay: Multiplex assay against human fibroblast
Type: toxicity, cell-based
Summary of the method: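 Cells stained live at seeding with Hoechst33342, BioTracker Green Microtubule Cytoskeleton Dye, MitoTracker Red and Annexin V Alexa Fluor 680 were imaged on a CQ1 microscope at 37°C and 5% CO2 after compound addition. Their classification by CellPathfinder machine-learning gating ran from Hoechst high-intensity objects versus normal cells, to healthy, pyknosed or fragmented nuclei among normal cells, to mitotic or apoptotic among pyknosed cells. Tubulin, mitochondrial-mass and membrane-permeability phenotypes are per cents of healthy-nucleus cells.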

[1] = 12 h, 1 µM, compound concentration 1 uM, replicate 1
[2] = 12 h, 1 µM, compound concentration 1 uM, replicate 2
[3] = 12 h, 10 µM, compound concentration 10 uM, replicate 1
[4] = 12 h, 10 µM, compound concentration 10 uM, replicate 2
[5] = 24 h, 1 µM, compound concentration 1 uM, replicate 1
[6] = 24 h, 1 µM, compound concentration 1 uM, replicate 2
[7] = 24 h, 10 µM, compound concentration 10 uM, replicate 1
[8] = 24 h, 10 µM, compound concentration 10 uM, replicate 2
[9] = 48 h, 1 µM, compound concentration 1 uM, replicate 1
[10] = 48 h, 1 µM, compound concentration 1 uM, replicate 2
[11] = 48 h, 10 µM, compound concentration 10 uM, replicate 1
[12] = 48 h, 10 µM, compound concentration 10 uM, replicate 2

For `CCCS(=O)(=O)c1nc(NC2CC2)cc(-c2ccc3c(ccn3C3CC(C)(C)NC(C)(C)C3)c2)n1`, the “Population Apoptotic (%)” value [1] was 41%, the “Population Fragmented Nuclei (%)” value [1] was 27% and the “Population Healthy Nuclei (%)” value [1] was 42%. For the same molecule, the “Population Hoechst High Intensity Objects (%)” value [1] was 11%, the “Population Membrane Permeable-Phenotype (%)” value [1] was 22% and the “Population Mitochondria Different-Phenotype (%)” value [1] was 0%. The “Population Mitotic Cells (%)” value [1] was 58%, the “Population Normal (%)” value [1] was 88% and the “Population Pyknosed Nuclei (%)” value [1] was 30%. For the same molecule, the “Population Tubulin-Different-Phenotype (%)” value [1] was 35%, the “Total Cell Count” value [1] was 107 and the “Population Apoptotic (%)” value [2] was 38%. For the same molecule, the “Population Fragmented Nuclei (%)” value [2] was 14%, the “Population Healthy Nuclei (%)” value [2] was 71% and the “Population Hoechst High Intensity Objects (%)” value [2] was 5%. The “Population Membrane Permeable-Phenotype (%)” value [2] was 5%, the “Population Mitochondria Different-Phenotype (%)” value [2] was 41% and the “Population Mitotic Cells (%)” value [2] was 61%. The “Population Normal (%)” value [2] was 94%, the “Population Pyknosed Nuclei (%)” value [2] was 13% and the “Population Tubulin-Different-Phenotype (%)” value [2] was 29%. The “Total Cell Count” value [2] was 1044, the “Population Apoptotic (%)” value [3] was 71% and the “Population Fragmented Nuclei (%)” value [3] was 42%. The “Population Healthy Nuclei (%)” value [3] was 4%, the “Population Hoechst High Intensity Objects (%)” value [3] was 10% and the “Population Membrane Permeable-Phenotype (%)” value [3] was 60%. For the same molecule, the “Population Mitochondria Different-Phenotype (%)” value [3] was 0%, the “Population Mitotic Cells (%)” value [3] was 28% and the “Population Normal (%)” value [3] was 89%. The “Population Pyknosed Nuclei (%)” value [3] was 53%, the “Population Tubulin-Different-Phenotype (%)” value [3] was 40% and the “Total Cell Count” value [3] was 124. For the same molecule, the “Population Apoptotic (%)” value [4] was 92%, the “Population Fragmented Nuclei (%)” value [4] was 75% and the “Population Hoechst High Intensity Objects (%)” value [4] was 7%. For the same molecule, the “Population Membrane Permeable-Phenotype (%)” value [4] was 100%, the “Population Mitochondria Different-Phenotype (%)” value [4] was 38% and the “Population Mitotic Cells (%)” value [4] was 7%. For the same molecule, the “Population Normal (%)” value [4] was 92%, the “Population Pyknosed Nuclei (%)” value [4] was 19% and the “Population Tubulin-Different-Phenotype (%)” value [4] was 84%. For the same molecule, the “Total Cell Count” value [4] was 101, the “Population Apoptotic (%)” value [5] was 42% and the “Population Fragmented Nuclei (%)” value [5] was 33%. For the same molecule, the “Population Healthy Nuclei (%)” value [5] was 39%, the “Population Hoechst High Intensity Objects (%)” value [5] was 15% and the “Population Membrane Permeable-Phenotype (%)” value [5] was 23%. For the same molecule, the “Population Mitochondria Different-Phenotype (%)” value [5] was 13%, the “Population Mitotic Cells (%)” value [5] was 57% and the “Population Normal (%)” value [5] was 84%. For the same molecule, the “Population Pyknosed Nuclei (%)” value [5] was 27%, the “Population Tubulin-Different-Phenotype (%)” value [5] was 39% and the “Total Cell Count” value [5] was 114. The “Population Apoptotic (%)” value [6] was 22%, the “Population Fragmented Nuclei (%)” value [6] was 15% and the “Population Healthy Nuclei (%)” value [6] was 66%. For the same molecule, the “Population Hoechst High Intensity Objects (%)” value [6] was 5%, the “Population Membrane Permeable-Phenotype (%)” value [6] was 10% and the “Population Mitochondria Different-Phenotype (%)” value [6] was 21%. The “Population Mitotic Cells (%)” value [6] was 77%, the “Population Normal (%)” value [6] was 94% and the “Population Pyknosed Nuclei (%)” value [6] was 18%. For the same molecule, the “Population Tubulin-Different-Phenotype (%)” value [6] was 29%, the “Total Cell Count” value [6] was 1113 and the “Population Apoptotic (%)” value [7] was 76%. The “Population Fragmented Nuclei (%)” value [7] was 38%, the “Population Healthy Nuclei (%)” value [7] was 11% and the “Population Hoechst High Intensity Objects (%)” value [7] was 19%. For the same molecule, the “Population Membrane Permeable-Phenotype (%)” value [7] was 63%, the “Population Mitochondria Different-Phenotype (%)” value [7] was 0% and the “Population Mitotic Cells (%)” value [7] was 24%. For the same molecule, the “Population Normal (%)” value [7] was 80%, the “Population Pyknosed Nuclei (%)” value [7] was 50% and the “Population Tubulin-Different-Phenotype (%)” value [7] was 54%. For the same molecule, the “Total Cell Count” value [7] was 123, the “Population Apoptotic (%)” value [8] was 90% and the “Population Fragmented Nuclei (%)” value [8] was 73%. The “Population Healthy Nuclei (%)” value [8] was 10%, the “Population Hoechst High Intensity Objects (%)” value [8] was 7% and the “Population Membrane Permeable-Phenotype (%)” value [8] was 96%. The “Population Mitochondria Different-Phenotype (%)” value [8] was 75%, the “Population Mitotic Cells (%)” value [8] was 10% and the “Population Normal (%)” value [8] was 92%. The “Population Pyknosed Nuclei (%)” value [8] was 15%, the “Population Tubulin-Different-Phenotype (%)” value [8] was 96% and the “Total Cell Count” value [8] was 104. For the same molecule, the “Population Apoptotic (%)” value [9] was 58%, the “Population Fragmented Nuclei (%)” value [9] was 34% and the “Population Healthy Nuclei (%)” value [9] was 36%. The “Population Hoechst High Intensity Objects (%)” value [9] was 20%, the “Population Membrane Permeable-Phenotype (%)” value [9] was 16% and the “Population Mitochondria Different-Phenotype (%)” value [9] was 10%. The “Population Mitotic Cells (%)” value [9] was 41%, the “Population Normal (%)” value [9] was 79% and the “Population Pyknosed Nuclei (%)” value [9] was 28%. The “Population Tubulin-Different-Phenotype (%)” value [9] was 60%, the “Total Cell Count” value [9] was 105 and the “Population Apoptotic (%)” value [10] was 75%. The “Population Fragmented Nuclei (%)” value [10] was 46%, the “Population Healthy Nuclei (%)” value [10] was 49% and the “Population Hoechst High Intensity Objects (%)” value [10] was 8%. For the same molecule, the “Population Membrane Permeable-Phenotype (%)” value [10] was 26%, the “Population Mitochondria Different-Phenotype (%)” value [10] was 12% and the “Population Mitotic Cells (%)” value [10] was 25%. For the same molecule, the “Population Normal (%)” value [10] was 91%, the “Population Pyknosed Nuclei (%)” value [10] was 3% and the “Population Tubulin-Different-Phenotype (%)” value [10] was 46%. The “Total Cell Count” value [10] was 110, the “Population Apoptotic (%)” value [11] was 76% and the “Population Fragmented Nuclei (%)” value [11] was 59%. For the same molecule, the “Population Healthy Nuclei (%)” value [11] was 25%, the “Population Hoechst High Intensity Objects (%)” value [11] was 39% and the “Population Membrane Permeable-Phenotype (%)” value [11] was 76%. The “Population Mitochondria Different-Phenotype (%)” value [11] was 4%, the “Population Mitotic Cells (%)” value [11] was 23% and the “Population Normal (%)” value [11] was 60%. The “Population Pyknosed Nuclei (%)” value [11] was 15%, the “Population Tubulin-Different-Phenotype (%)” value [11] was 61% and the “Total Cell Count” value [11] was 137. The “Population Apoptotic (%)” value [12] was 75%, the “Population Fragmented Nuclei (%)” value [12] was 78% and the “Population Healthy Nuclei (%)” value [12] was 15%. The “Population Hoechst High Intensity Objects (%)” value [12] was 37%, the “Population Membrane Permeable-Phenotype (%)” value [12] was 33% and the “Population Mitochondria Different-Phenotype (%)” value [12] was 9%. For the same molecule, the “Population Mitotic Cells (%)” value [12] was 25%, the “Population Normal (%)” value [12] was 62% and the “Population Pyknosed Nuclei (%)” value [12] was 5%. The “Population Tubulin-Different-Phenotype (%)” value [12] was 42% and the “Total Cell Count” value [12] was 215.
